# In ChEMBL document CHEMBL1149323, “Synthesis and evaluation of dihydropyrroloquinolines that selectively antagonize P-glycoprotein” (J Med Chem, 2004):
# Tests used:
# [1] = Reversal index is the ratio of IC50 in the absence of modulator to that of presence of modulator when combined with 5-fluorouracil (uM) in NCI/ADR cell line; type: functional
# Summary of the method: (§1)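 Cells treated in triplicate for 48 h with graded cytotoxic drug, with or without modulator. Survival quantified by sulforhodamine B absorbance at 570 nm. IC50 of the cytotoxic drug derived with and without modulator; reversal index = IC50 without modulator / IC50 with modulator.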
# [2] = Reversal index is the ratio of IC50 in the absence of modulator to that of presence of modulator when combined with taxol (nM) in NCI/ADR cell line; type: functional; summary of the method: as §1
# [3] = Reversal index is the ratio of IC50 in the absence of modulator to that of presence of modulator when combined with 5-Fluorouracil (uM) in MCF-7 cell line; type: functional, MCF7; summary of the method: as §1
# [4] = Reversal index is the ratio of IC50 in the absence of modulator to that of presence of modulator when combined with vinblastine (nM) in P388/ADR cell line; type: functional; summary of the method: as §1
# [5] = Reversal index is the ratio of IC50 in the absence of modulator to that of presence of modulator when combined with vincristine (nM) in MCF-7 cell line; type: functional, MCF7; summary of the method: as §1
# [6] = Reversal index is the ratio of IC50 in the absence of modulator to that of presence of modulator when combined with 5-Fluorouracil (uM) in T24 cell line; type: functional, T-24; summary of the method: as §1
# [7] = Reversal index is the ratio of IC50 in the absence of modulator to that of presence of modulator when combined with 5-fluorouracil (uM) in P388/ADR cell line; type: functional; summary of the method: as §1
# [8] = Reversal index is the ratio of IC50 in the absence of modulator to that of presence of modulator when combined with vincristine (nM) in MCF-7/VP cell line; type: functional; summary of the method: as §1
# [9] = Reversal index is the ratio of IC50 in the absence of modulator to that of presence of modulator when combined with taxol (nM) in MCF-7/VP cell line; type: functional; summary of the method: as §1
# [10] = Reversal index is the ratio of IC50 in the absence of modulator to that of presence of modulator when combined with vinblastine (nM) in MCF-7/VP cell line; type: functional; summary of the method: as §1
# [11] = Reversal index is the ratio of IC50 in the absence of modulator to that of presence of modulator when combined with cisplatin (uM) in MCF-7 cell line; type: functional, MCF7; summary of the method: as §1
# [12] = Reversal index is the ratio of IC50 in the absence of modulator to that of presence of modulator when combined with 5-fluorouracil (uM) in MCF-7/VP cell line; type: functional; summary of the method: as §1
# [13] = Reversal index is the ratio of IC50 in the absence of modulator to that of presence of modulator when combined with vincristine (nM) in T24 cell line; type: functional, T-24; summary of the method: as §1
# [14] = Reversal index is the ratio of IC50 in the absence of modulator to that of presence of modulator when combined with vinblastine (nM) in NCI/ADR cell line; type: functional; summary of the method: as §1
# [15] = Reversal index is the ratio of IC50 in the absence of modulator to that of presence of modulator when combined with vincristine (nM) in NCI/ADR cell line; type: functional; summary of the method: as §1
# [16] = Reversal index is the ratio of IC50 in the absence of modulator to that of presence of modulator when combined with vinblastine (nM) in T24 cell line; type: functional, T-24; summary of the method: as §1
# [17] = Reversal index is the ratio of IC50 in the absence of modulator to that of presence of modulator when combined with taxol (nM) in T24 cell line; type: functional, T-24; summary of the method: as §1
# [18] = Reversal index is the ratio of IC50 in the absence of modulator to that of presence of modulator when combined with cisplatin (uM) in T24 cell line; type: functional, T-24; summary of the method: as §1
# [19] = Reversal index is the ratio of IC50 in the absence of modulator to that of presence of modulator when combined with cisplatin (uM) in P388/ADR cell line; type: functional; summary of the method: as §1
# [20] = Reversal index is the ratio of IC50 in the absence of modulator to that of presence of modulator when combined with doxorubicin (uM) in P388/ADR cell line
# [21] = Reversal index is the ratio of IC50 in the absence of modulator to that of presence of modulator when combined with cisplatin (uM) in NCI/ADR cell line; type: functional; summary of the method: as §1
# [22] = Reversal index is the ratio of IC50 in the absence of modulator to that of presence of modulator when combined with vincristine (nM) in P388/ADR cell line; type: functional; summary of the method: as §1
# [23] = Reversal index is the ratio of IC50 in the absence of modulator to that of presence of modulator when combined with cisplatin (uM) in MCF-7/VP cell line; type: functional; summary of the method: as §1
# [24] = Reversal index is the ratio of IC50 in the absence of modulator to that of presence of modulator when combined with vinblastine (nM) in MCF-7 cell line; type: functional, MCF7; summary of the method: as §1
# [25] = Reversal index is the ratio of IC50 in the absence of modulator to that of presence of modulator when combined with taxol (nM) in MCF-7 cell line; type: functional, MCF7; summary of the method: as §1
# Mus musculus [26] = experiment: Volume of the first compartment after intraperitoneal administration of 100 mg/kg in mice; details: in vivo, ip
# Mus musculus [27] = experiment: AUMC after intraperitoneal administration of 100 mg/kg in mice; type: ADME, organism-based; design: dose 100 mg/kg, route intraperitoneal; details: in vivo, ip
# Summary of the method: (§2)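 Female Swiss-Webster mice, 6–8 weeks old, given 100 mg/kg PGP-4008·HCl intraperitoneally. Blood taken by intracardiac puncture under anesthesia at 1–240 min, three animals per time point. Samples precipitated with ice-cold acetonitrile with 2-naphthol internal standard, then HPLC read at 254 nm against a standard curve. Two-compartment model fit.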
# Mus musculus [28] = experiment: Volume of distribution after intraperitoneal administration of 100 mg/kg in mice; type: ADME, organism-based; design: dose 100 mg/kg, route intraperitoneal; details: in vivo, ip; summary of the method: as §2
# [29] = Reversal index is the ratio of IC50 in the absence of modulator to that of presence of modulator when combined with taxol (nM) in P388/ADR cell line
# [30] = biological target: ATP-dependent translocase ABCB1 (Homo sapiens, UniProt P08183); experiment: Compound was evaluated for broad range of antagonistic activity against P-glycoprotein (Pgp) value expressed as IC20; type: functional
# Sequence of ATP-dependent translocase ABCB1 (P08183 whole entry): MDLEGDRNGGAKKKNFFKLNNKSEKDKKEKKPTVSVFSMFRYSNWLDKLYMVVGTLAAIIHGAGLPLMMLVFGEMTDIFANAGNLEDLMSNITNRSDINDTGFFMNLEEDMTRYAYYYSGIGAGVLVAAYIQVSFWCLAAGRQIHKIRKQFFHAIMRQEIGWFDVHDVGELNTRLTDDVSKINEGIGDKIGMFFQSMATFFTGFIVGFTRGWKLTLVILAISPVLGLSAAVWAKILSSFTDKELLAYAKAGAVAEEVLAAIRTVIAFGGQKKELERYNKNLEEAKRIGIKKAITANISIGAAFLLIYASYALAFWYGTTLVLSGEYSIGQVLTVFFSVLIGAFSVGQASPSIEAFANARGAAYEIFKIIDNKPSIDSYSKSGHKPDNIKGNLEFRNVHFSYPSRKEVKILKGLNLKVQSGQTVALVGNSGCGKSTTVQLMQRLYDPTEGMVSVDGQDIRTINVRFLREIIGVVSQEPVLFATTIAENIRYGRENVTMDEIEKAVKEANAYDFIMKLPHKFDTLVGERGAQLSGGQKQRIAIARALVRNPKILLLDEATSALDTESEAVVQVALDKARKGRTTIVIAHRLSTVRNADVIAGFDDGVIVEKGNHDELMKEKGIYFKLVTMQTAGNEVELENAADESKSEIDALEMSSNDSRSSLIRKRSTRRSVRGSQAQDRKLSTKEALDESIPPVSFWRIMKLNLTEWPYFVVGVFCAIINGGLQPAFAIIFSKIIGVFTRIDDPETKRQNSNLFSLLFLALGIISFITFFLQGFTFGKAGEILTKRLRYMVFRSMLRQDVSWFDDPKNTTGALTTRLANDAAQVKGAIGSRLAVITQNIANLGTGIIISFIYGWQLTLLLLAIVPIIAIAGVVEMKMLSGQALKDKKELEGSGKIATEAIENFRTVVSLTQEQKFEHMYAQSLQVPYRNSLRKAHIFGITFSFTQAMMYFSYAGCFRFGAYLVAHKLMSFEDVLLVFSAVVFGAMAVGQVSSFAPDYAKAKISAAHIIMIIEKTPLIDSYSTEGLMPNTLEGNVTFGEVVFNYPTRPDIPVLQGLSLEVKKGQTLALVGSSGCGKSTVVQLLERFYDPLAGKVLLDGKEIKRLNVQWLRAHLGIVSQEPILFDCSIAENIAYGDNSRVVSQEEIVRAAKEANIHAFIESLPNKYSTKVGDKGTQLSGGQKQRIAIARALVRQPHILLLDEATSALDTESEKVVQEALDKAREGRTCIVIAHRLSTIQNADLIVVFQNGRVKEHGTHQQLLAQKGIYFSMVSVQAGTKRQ
# [31] = Maximum concentration in plasma was determined after intraperitoneal administration of 100 mg/kg in mice; type: ADME, organism-based; design: dose 100 mg/kg, route intraperitoneal; details: mouse, ip; summary of the method: as §2
# Mus musculus [32] = experiment: In vivo tumor growth inhibition in mice when […] at a day 15; type: functional
# Summary of the method: (§3)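 Balb/c female mice, 6–8 weeks old, with 10^6 JC murine mammary adenocarcinoma cells injected subcutaneously in the right hind quarter. Treatment began once tumors were palpable (day 1), five mice per group. Dosing on days 1, 5 and 9: 100 mg/kg i.p. PGP-4008·HCl with or without 5 mg/kg doxorubicin. Caliper volumes calculated as (L×W²)/2 through day 15; unpaired t-test with Welch correction.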
# Mus musculus [33] = experiment: The second majority of the volume of distribution after intraperitoneal administration of 100 mg/kg in mice; type: ADME, organism-based; design: dose 100 mg/kg, route intraperitoneal; details: in vivo, ip; summary of the method: as §2
# Mus musculus [34] = experiment: In vivo tumor growth inhibition in mice when administered subcutaneously at a day 5; type: functional; details: in the assay text read “intraperitoneally” for “subcutaneously”; summary of the method: as §3
# Mus musculus [35] = experiment: In vivo tumor growth inhibition in mice when […] at a day 1; type: functional; summary of the method: as §3
# MCF-7 (Homo sapiens) = experiment: Toxicity against MCF-7 cells
# [36] = Plasma clearance rate after intraperitoneal administration of 100 mg/kg in mice; type: ADME, organism-based; design: dose 100 mg/kg, route intraperitoneal; details: mouse, ip, read-out: Clp (converted); summary of the method: as §2
# Mus musculus [37] = experiment: In vivo tumor growth inhibition in mice when administered […] at a day 12; type: functional; summary of the method: as §3
# [38] = Compound was evaluated for broad range of antagonistic activity against multi drug resistance-related protein (MRP) value expressed as IC20; type: functional; design: unit not given here
# Mus musculus [39] = experiment: In vivo tumor growth inhibition in mice when administered […] at a day 9; type: functional; summary of the method: as §3
SMILES,RI [1],RI [2],RI [4],RI [5],RI [6],RI [7],RI [8],RI [9],RI [10],RI [13],RI [14],RI [15],RI [16],RI [17],RI [18],RI [19],RI [20],RI [21],RI [22],RI [23],also measured
COc1ccc(CCN(C)CCCC(C#N)(c2ccc(OC)c(OC)c2)C(C)C)cc1OC (configuration not stated),0.9,106,61,4.6,1.6,0.7,15,1.1,2.4,3.7,173,50,2.7,1.6,1,2,1000,1.1,112,0.8,RI [3]: 0.9; RI [11]: 1.1; RI [12]: 0.9; RI [24]: 1.2; RI [25]: 1.1
O=C(Cc1ccccc1)Nc1c2c(nc3ccccc13)N(Cc1ccccc1)CC2,1,70,63,0.9,2.6,0.7,1,0.8,1.3,1.5,35,18,3.8,1.2,1.1,1.9,200,1.2,30,0.8,V1 (Mus musculus [26]): 2.3 mL; AUMC (Mus musculus [27]): 9.4 µg·h²/mL; Vdss (Mus musculus [28]): 43 mL; RI [29]: 202; Activity [30]: 10.7; Cmax [31]: 197 µg/mL; Tumor volume (Mus musculus [32]): 2000 mm**3; V2 (Mus musculus [33]): 40.5 mL; Tumor volume (Mus musculus [34]): 470 mm**3; Tumor volume (Mus musculus [35]): 380 mm**3; Toxicity (MCF-7 (Homo sapiens)): 13 µM; CL/F [36]: 1.34 mL/min; Tumor volume (Mus musculus [37]): 1280 mm**3; Activity [38]: 0.7; Tumor volume (Mus musculus [39]): 1030 mm**3; RI [24]: 1.8; RI [25]: 0.9
